In ChEMBL document CHEMBL4014345, “Development of Selective Clk1 and -4 Inhibitors for Cellular Depletion of Cancer-Relevant Proteins” (J Med Chem, 2017):
Calls of active or inactive are those of the source. The calls are words filed in the database; no cut-off is given here.

Columns and labels:
THP-1 = assay: Cytotoxicity against human THP1 cells assessed as growth inhibition after 5 days by MTT assay; type: functional; settings: THP-1, 120 h
Outline: (§1)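 They were seeded at 5000 cells per well onto compound or DMSO (0.2% final). Plates were kept 5 days at 37 °C in 5% CO2 with no medium change, then read by MTT.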

MDA-MB-231 [1] = assay: Down regulation of CD44 expression in human MDA-MB-231 cells at 2.5 to 20 uM after 3 days by Western blot analysis; type: functional, cell-based
Outline: (§2)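 T24 or MDA-MB-231 cells were grown in DMEM to 70% confluency. The medium was replaced with compound diluted in DMEM, and cells were kept 3 days. Total protein was immunoblotted with monoclonal antibodies in 3% BSA/PBS against EGFR, p70S6K α, PARP-1, ERK2, HDAC1, CD44, PCNA and GRP94.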

[2] = biological target: Dual specificity protein kinase CLK4 (Mus musculus, UniProt O35493); assay: Inhibition of recombinant GST-tagged mouse CLK4 using GRSRSRSRSRSR as substrate after 30 mins in presence of [gamma-32P]-ATP by scintillation counting method
Sequence of Dual specificity protein kinase CLK4 (O35493 whole entry): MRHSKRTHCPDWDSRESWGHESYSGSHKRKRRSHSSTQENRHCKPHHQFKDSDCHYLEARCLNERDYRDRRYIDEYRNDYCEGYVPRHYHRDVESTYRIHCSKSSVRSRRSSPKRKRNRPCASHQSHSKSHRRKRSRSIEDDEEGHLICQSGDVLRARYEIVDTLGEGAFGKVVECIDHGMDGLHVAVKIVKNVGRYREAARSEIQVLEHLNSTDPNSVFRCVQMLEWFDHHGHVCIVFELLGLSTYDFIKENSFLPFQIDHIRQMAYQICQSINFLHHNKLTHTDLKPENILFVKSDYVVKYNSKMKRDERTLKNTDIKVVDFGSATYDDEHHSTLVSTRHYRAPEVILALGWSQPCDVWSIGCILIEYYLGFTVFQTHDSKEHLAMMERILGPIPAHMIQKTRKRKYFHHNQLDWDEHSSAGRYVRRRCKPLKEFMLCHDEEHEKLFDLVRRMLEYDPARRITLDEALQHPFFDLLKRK

[3] = biological target: T1, Dual specificity tyrosine-phosphorylation-regulated kinase 1A (Homo sapiens, UniProt Q13627); assay: Inhibition of N-terminal His6-tagged recombinant human Dyrk1A expressed in Escherichia coli BL21 (DE3) using KKISGRLSPIMTEQ-NH2 as substrate after 15 mins in presence of [gamma-32]-ATP
[4] = biological target: T2, Dual specificity tyrosine-phosphorylation-regulated kinase 1B (Homo sapiens, UniProt Q9Y463); assay: Inhibition of full length recombinant GST-tagged human DYRK1B expressed in baculovirus using KKISGRLSPIMTEQ-NH2 as substrate after 15 mins
Target sequence in this assay (Q9Y463 whole entry): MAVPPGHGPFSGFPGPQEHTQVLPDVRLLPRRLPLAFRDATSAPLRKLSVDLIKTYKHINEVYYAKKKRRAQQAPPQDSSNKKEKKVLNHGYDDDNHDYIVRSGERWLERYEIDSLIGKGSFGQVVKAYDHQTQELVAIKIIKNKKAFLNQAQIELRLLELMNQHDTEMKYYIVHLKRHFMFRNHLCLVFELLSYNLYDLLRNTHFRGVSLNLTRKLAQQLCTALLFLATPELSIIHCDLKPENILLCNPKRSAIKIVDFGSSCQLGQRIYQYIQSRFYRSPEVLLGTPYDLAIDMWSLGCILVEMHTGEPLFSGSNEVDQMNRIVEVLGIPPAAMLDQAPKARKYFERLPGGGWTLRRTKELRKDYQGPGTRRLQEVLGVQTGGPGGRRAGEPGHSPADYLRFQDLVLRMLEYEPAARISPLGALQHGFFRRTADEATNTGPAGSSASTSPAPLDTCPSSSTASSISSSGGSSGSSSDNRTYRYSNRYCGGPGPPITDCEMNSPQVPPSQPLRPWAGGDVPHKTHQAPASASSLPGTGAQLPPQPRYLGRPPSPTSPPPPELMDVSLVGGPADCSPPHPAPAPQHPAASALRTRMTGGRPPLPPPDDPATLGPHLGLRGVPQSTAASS

T-24 [5] = assay: Down regulation of PARP1 expression in human T24 cells at 1.25 to 10 uM after 3 days by Western blot analysis; type: functional, cell-based; outline: as §2
MDA-MB-231 [6] = assay: Down regulation of PARP1 expression in human MDA-MB-231 cells at 2.5 to 20 uM after 3 days by Western blot analysis; type: functional, cell-based; outline: as §2
T-24 [7] = assay: Down regulation of GRP94 expression in human T24 cells at 1.25 to 10 uM after 3 days by Western blot analysis; type: functional, cell-based; outline: as §2
[8] = biological target: Dual specificity protein kinase CLK3 (Mus musculus) (UniProt O35492); assay: Inhibition of recombinant GST-tagged mouse CLK3 using GRSRSRSRSRSR as substrate at 1 uM after 30 mins in presence of [gamma-32P]-ATP by scintillation counting method
Sequence of Dual specificity protein kinase CLK3 (Mus musculus) (O35492 whole entry): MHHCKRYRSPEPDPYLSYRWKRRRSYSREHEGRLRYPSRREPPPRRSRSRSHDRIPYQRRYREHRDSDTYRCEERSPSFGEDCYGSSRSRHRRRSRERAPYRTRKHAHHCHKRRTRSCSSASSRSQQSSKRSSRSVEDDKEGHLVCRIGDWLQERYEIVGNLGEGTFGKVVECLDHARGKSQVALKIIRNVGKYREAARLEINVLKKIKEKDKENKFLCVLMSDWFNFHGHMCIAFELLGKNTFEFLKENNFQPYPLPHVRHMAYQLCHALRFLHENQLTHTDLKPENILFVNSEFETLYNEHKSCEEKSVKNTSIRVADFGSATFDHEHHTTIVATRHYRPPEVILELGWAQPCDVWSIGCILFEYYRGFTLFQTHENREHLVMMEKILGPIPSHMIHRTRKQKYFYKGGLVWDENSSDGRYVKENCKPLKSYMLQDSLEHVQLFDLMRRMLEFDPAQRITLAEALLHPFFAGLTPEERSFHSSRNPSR

[9] = biological target: SRSF protein kinase 2 (Homo sapiens) (UniProt P78362); assay: Inhibition of SRPK2 (unknown origin) at 1 uM
Sequence of SRSF protein kinase 2 (Homo sapiens) (P78362 whole entry, looked up): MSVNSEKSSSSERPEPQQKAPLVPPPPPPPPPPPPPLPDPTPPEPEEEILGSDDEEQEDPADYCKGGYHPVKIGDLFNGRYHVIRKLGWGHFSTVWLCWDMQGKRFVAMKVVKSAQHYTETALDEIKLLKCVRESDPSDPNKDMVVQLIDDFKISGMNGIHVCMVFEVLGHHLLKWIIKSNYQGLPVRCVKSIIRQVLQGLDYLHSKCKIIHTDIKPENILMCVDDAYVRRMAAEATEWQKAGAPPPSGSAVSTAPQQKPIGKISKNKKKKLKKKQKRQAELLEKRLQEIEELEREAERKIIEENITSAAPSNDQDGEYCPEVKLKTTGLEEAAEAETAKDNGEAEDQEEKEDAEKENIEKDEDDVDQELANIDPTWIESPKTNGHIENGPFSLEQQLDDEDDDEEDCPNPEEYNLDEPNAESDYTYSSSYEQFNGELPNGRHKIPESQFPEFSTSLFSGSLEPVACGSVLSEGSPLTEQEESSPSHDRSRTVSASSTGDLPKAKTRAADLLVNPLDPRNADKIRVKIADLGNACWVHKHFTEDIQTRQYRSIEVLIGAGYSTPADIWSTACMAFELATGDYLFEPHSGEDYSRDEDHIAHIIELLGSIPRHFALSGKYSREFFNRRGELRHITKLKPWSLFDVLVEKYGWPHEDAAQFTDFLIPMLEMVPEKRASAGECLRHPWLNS
Outline: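 Tested in a commercial kinase profiling panel at an ATP concentration of 100 μM. Data are the mean of duplicates that differed by less than 7%.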

MDA-MB-231 [10] = assay: Down regulation of ERK2 expression in human MDA-MB-231 cells at 2.5 to 20 uM after 3 days by Western blot analysis; type: functional, cell-based; outline: as §2
[11] = biological target: T2, Dual specificity tyrosine-phosphorylation-regulated kinase 1B; assay: Inhibition of full length recombinant GST-tagged human DYRK1B expressed in baculovirus using KKISGRLSPIMTEQ-NH2 as substrate at 1 uM after 15 mins
Target sequence in this assay (Q9Y463 whole entry, looked up): as the sequence (Q9Y463 whole entry) above

Homo sapiens = organism: Homo sapiens; assay: Inhibition of recombinant human casein kinase 2 using RRREDEESDDEE as substrate at 1 uM after 30 mins in presence of [gamma-32P]-ATP by scintillation counting method
MDA-MB-231 [12] = assay: Down regulation of GRP94 expression in human MDA-MB-231 cells at 2.5 to 20 uM after 3 days by Western blot analysis; type: functional, cell-based; outline: as §2
[13] = biological target: T3, Dual specificity protein kinase CLK1/CLK4 (Homo sapiens, UniProt Q9HAZ1+P49759); assay: Inhibition of CLK1/4 in human T24 cells assessed as down regulation of HDAC1 expression at 1.25 uM after 3 days by Western blot analysis relative to control; type: cell-based; outline: as §2
[14] = biological target: Dual specificity tyrosine-phosphorylation-regulated kinase 3 (Homo sapiens) (UniProt O43781); assay: Inhibition of DYRK3 (unknown origin) using KKISGRLSPIMTEQ-NH2 as substrate at 1 uM after 15 mins in presence of [gamma-32P]-ATP
Sequence of Dual specificity tyrosine-phosphorylation-regulated kinase 3 (Homo sapiens) (O43781 whole entry): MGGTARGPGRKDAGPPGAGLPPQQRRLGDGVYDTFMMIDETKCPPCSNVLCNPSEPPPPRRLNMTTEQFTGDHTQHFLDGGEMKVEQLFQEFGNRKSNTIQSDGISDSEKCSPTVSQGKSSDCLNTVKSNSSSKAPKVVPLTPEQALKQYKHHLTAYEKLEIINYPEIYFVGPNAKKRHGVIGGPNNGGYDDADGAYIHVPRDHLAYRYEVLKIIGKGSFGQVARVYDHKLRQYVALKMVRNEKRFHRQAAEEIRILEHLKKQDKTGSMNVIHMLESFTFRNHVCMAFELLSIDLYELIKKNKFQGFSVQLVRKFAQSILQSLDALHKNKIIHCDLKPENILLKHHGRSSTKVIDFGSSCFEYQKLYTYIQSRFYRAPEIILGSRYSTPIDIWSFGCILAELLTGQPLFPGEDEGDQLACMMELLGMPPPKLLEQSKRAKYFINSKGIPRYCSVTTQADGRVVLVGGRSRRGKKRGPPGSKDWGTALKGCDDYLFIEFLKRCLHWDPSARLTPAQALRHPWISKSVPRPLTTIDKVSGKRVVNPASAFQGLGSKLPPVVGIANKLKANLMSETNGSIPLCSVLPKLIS

[15] = biological target: T3, Dual specificity protein kinase CLK1/CLK4; assay: Inhibition of CLK1/4 in human MDA-MB-231 cells assessed as down regulation of EGFR expression after 3 days by Western blot analysis; type: cell-based; outline: as §2
[16] = biological target: T3, Dual specificity protein kinase CLK1/CLK4; assay: Inhibition of CLK1/4 in human MDA-MB-231 cells assessed as down regulation of EGFR expression at 10 uM after 3 days by Western blot analysis relative to control; type: cell-based; outline: as §2
[17] = biological target: T3, Dual specificity protein kinase CLK1/CLK4; assay: Inhibition of CLK1/4 in human T24 cells assessed as down regulation of EGFR expression at 10 uM after 3 days by Western blot analysis relative to control; type: cell-based; outline: as §2
[18] = biological target: Dual specificity protein kinase CLK1 (Homo sapiens, UniProt P49759); assay: Inhibition of recombinant human GST-tagged Clk1 expressed in Escherichia coli at 1 uM using RS repeat substrate peptide after 15 mins in presence of [gamma-32]-ATP
Sequence of Dual specificity protein kinase CLK1 (P49759 whole entry, looked up): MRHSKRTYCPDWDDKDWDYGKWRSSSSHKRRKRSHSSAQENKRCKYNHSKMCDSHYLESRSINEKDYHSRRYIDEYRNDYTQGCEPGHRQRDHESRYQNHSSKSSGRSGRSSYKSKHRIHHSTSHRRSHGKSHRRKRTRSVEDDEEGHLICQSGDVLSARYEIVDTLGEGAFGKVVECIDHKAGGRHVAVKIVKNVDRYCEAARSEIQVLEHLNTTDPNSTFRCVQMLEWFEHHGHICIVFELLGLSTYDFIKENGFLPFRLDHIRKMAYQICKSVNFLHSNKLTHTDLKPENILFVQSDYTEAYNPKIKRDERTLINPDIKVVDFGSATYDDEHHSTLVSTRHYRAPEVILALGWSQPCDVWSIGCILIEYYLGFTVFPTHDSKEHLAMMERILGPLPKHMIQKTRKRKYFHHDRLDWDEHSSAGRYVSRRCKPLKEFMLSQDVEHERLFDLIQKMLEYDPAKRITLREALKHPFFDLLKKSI

HepG2 = assay: Cytotoxicity against human HepG2 cells assessed as growth inhibition after 5 days by MTT assay; type: functional; settings: HepG2, 120 h; outline: as §1
[19] = biological target: T3, Dual specificity protein kinase CLK1/CLK4; assay: Inhibition of CLK1/4 in human MDA-MB-231 cells assessed as down regulation of S6 kinase expression after 3 days by Western blot analysis; type: cell-based; outline: as §2
T-24 [20] = assay: Down regulation of ERK2 expression in human T24 cells at 1.25 to 10 uM after 3 days by Western blot analysis; type: functional, cell-based; outline: as §2
T-24 [21] = assay: Down regulation of PCNA expression in human T24 cells at 1.25 to 10 uM after 3 days by Western blot analysis; type: functional, cell-based; outline: as §2
[22] = biological target: T1, Dual specificity tyrosine-phosphorylation-regulated kinase 1A; assay: Inhibition of N-terminal His6-tagged recombinant human Dyrk1A expressed in Escherichia coli BL21 (DE3) using KKISGRLSPIMTEQ-NH2 as substrate at 1 uM after 15 mins in presence of [gamma-32]-ATP; settings: 0.25 h

`COc1ccc2sc(C(=O)N(C)Cc3cccc(F)c3)cc2c1` was tested, and the GI50 (THP-1) was 27200 nM, the Activity (MDA-MB-231 [1]) was “inactive” and the IC50 [2] was 2.3 nM. For the same compound, the IC50 [3] was 340 nM, the IC50 [4] was 206 nM and the Activity (T-24 [5]) was “inactive”. For the same compound, the Activity (MDA-MB-231 [6]) was “inactive”, the Activity (T-24 [7]) was “inactive” and the inhibition [8] was 58%. The inhibition [9] was 7%, the Activity (MDA-MB-231 [10]) was “inactive” and the inhibition [11] was 77%. For the same compound, the inhibition (Homo sapiens) was 1.4%, the Activity (MDA-MB-231 [12]) was “inactive” and the inhibition [13] was 13.6%. The inhibition [14] was “inactive”, the IC50 [15] was 4200 nM and the inhibition [16] was 54.1%. The inhibition [17] was 59.7%, the inhibition [18] was 92% and the GI50 (HepG2) was 2800 nM. The IC50 [19] was > 20000 nM, the Activity (T-24 [20]) was “inactive” and the Activity (T-24 [21]) was “inactive”. The inhibition at 1 µM [22] was 72%.
